Test results as given in ChEMBL document CHEMBL4699628, “Bivalent HIV-1 fusion inhibitors based on peptidomimetics” (Bioorg Med Chem, 2020).

How the values were obtained:
Format in all cases: cell-based
[1] = tested on: TZM-bl; experiment: Binding affinity to two PBDs of N36 trimer of gp41 in HIV1 NL4-3 infected in human TZM-bl cells assessed as inhibition of viral fusion at 50 uM incubated for 48 hrs by Steady-Glo luciferase assay; settings: Human immunodeficiency virus 1
[2] = Cytotoxicity against human TZM-bl cells assessed as reduction in cell viability incubated for 48 hrs by CellTiter 96 aqueous nonradioactive cell proliferation assay
Procedure, shortened: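 TZM-bl cells with serially diluted compounds, no virus, otherwise as in infection assay (48 h culture); viability read by CellTiter 96 non-radioactive cell proliferation assay.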

[3] = Binding affinity to two PBDs of N36 trimer of gp41 in HIV1 NL4-3 infected in human TZM-bl cells assessed as inhibition of viral fusion incubated for 48 hrs by Steady-Glo luciferase assay; settings: Human immunodeficiency virus 1, NL4-3, TZM-bl

| IC50 [3] [µM] | Structure (SMILES) | inhibition [1] [%] | CC50 at 48 h [2] [µM] |
| --- | --- | --- | --- |
|  | COc1ccc(C[C@H](N)C(=O)Nc2ccc(C(=O)N[C@@H](Cc3c[nH]c4ccccc34)C(=O)O)cc2OCCc2c[nH]c3ccccc23)cc1 | 0 | > 50 |
| 22.8 | CC(C)C[C@H](NC(=O)c1ccc(NC(=O)[C@H](Cc2c[nH]c3ccccc23)NC(=O)CCC(=O)NCCOCCOCCOCCNC(=O)CCC(=O)N[C@@H](Cc2c[nH]c3ccccc23)C(=O)Nc2ccc(C(=O)N[C@@H](CC(C)C)C(=O)O)cc2OCCc2c[nH]c3ccccc23)c(OCCc2c[nH]c3ccccc23)c1)C(=O)O |  | > 50 |
| 1.6 | N[C@@H](CC(=O)O)C(=O)Nc1ccc(C(=O)N[C@@H](Cc2c[nH]c3ccccc23)C(=O)O)cc1OCCc1c[nH]c2ccccc12 |  | > 50 |
|  | CC(C)C[C@H](NC(=O)c1ccc(NC(=O)[C@H](Cc2c[nH]c3ccccc23)NC(=O)CCC(=O)NCCOCCOCCOCCOCCOCCOCCOCCOCCOCCNC(=O)CCC(=O)O)c(OCCc2c[nH]c3ccccc23)c1)C(=O)O | 7 | > 50 |
| 23.8 | CC(C)C[C@H](NC(=O)c1ccc(NC(=O)[C@H](Cc2c[nH]c3ccccc23)NC(=O)CCC(=O)NCCOCCNC(=O)CCC(=O)N[C@@H](Cc2c[nH]c3ccccc23)C(=O)Nc2ccc(C(=O)N[C@@H](CC(C)C)C(=O)O)cc2OCCc2c[nH]c3ccccc23)c(OCCc2c[nH]c3ccccc23)c1)C(=O)O |  | > 50 |
| 0.118 | Cc1cn([C@H]2C[C@H](N=[N+]=[N-])[C@@H](CO)O2)c(=O)[nH]c1=O [ZIDOVUDINE] |  | > 100 |
| 1.7 | CC(C)C[C@H](NC(=O)c1ccc(NC(=O)[C@H](Cc2c[nH]c3ccccc23)NC(=O)CCC(=O)NCCOCCOCCOCCOCCOCCOCCOCCOCCOCCNC(=O)CCC(=O)N[C@@H](Cc2c[nH]c3ccccc23)C(=O)Nc2ccc(C(=O)N[C@@H](CC(C)C)C(=O)O)cc2OCCc2c[nH]c3ccccc23)c(OCCc2c[nH]c3ccccc23)c1)C(=O)O |  | > 50 |
| 36.3 | O=C(O)C[C@H](NC(=O)CCC(=O)NCCOCCOCCOCCOCCOCCOCCOCCOCCOCCNC(=O)CCC(=O)N[C@@H](CC(=O)O)C(=O)Nc1ccc(C(=O)N[C@@H](Cc2c[nH]c3ccccc23)C(=O)O)cc1OCCc1c[nH]c2ccccc12)C(=O)Nc1ccc(C(=O)N[C@@H](Cc2c[nH]c3ccccc23)C(=O)O)cc1OCCc1c[nH]c2ccccc12 |  | > 50 |
|  | CC(C)C[C@H](NC(=O)c1ccc(NC(=O)[C@@H](N)Cc2c[nH]c3ccccc23)c(OCCc2c[nH]c3ccccc23)c1)C(=O)O | 1 | > 50 |
| 10.2 | COc1ccc(C[C@H](NC(=O)CCC(=O)NCCOCCOCCOCCOCCOCCOCCOCCOCCOCCNC(=O)CCC(=O)N[C@@H](Cc2ccc(OC)cc2)C(=O)Nc2ccc(C(=O)N[C@@H](Cc3c[nH]c4ccccc34)C(=O)O)cc2OCCc2c[nH]c3ccccc23)C(=O)Nc2ccc(C(=O)N[C@@H](Cc3c[nH]c4ccccc34)C(=O)O)cc2OCCc2c[nH]c3ccccc23)cc1 |  | > 50 |
| 15 | CC(C)C[C@H](NC(=O)c1ccc(NC(=O)[C@H](Cc2c[nH]c3ccccc23)NC(=O)CCC(=O)NCCOCCOCCOCCOCCOCCOCCOCCOCCOCCOCCOCCNC(=O)CCC(=O)N[C@@H](Cc2c[nH]c3ccccc23)C(=O)Nc2ccc(C(=O)N[C@@H](CC(C)C)C(=O)O)cc2OCCc2c[nH]c3ccccc23)c(OCCc2c[nH]c3ccccc23)c1)C(=O)O |  | > 50 |
| 17 | CC(C)C[C@H](NC(=O)c1ccc(NC(=O)[C@H](Cc2c[nH]c3ccccc23)NC(=O)CCC(=O)NCCOCCOCCOCCOCCOCCOCCOCCNC(=O)CCC(=O)N[C@@H](Cc2c[nH]c3ccccc23)C(=O)Nc2ccc(C(=O)N[C@@H](CC(C)C)C(=O)O)cc2OCCc2c[nH]c3ccccc23)c(OCCc2c[nH]c3ccccc23)c1)C(=O)O |  | > 50 |
| 17.3 | CC(C)C[C@H](NC(=O)c1ccc(NC(=O)[C@H](Cc2c[nH]c3ccccc23)NC(=O)CCC(=O)NCCOCCOCCOCCOCCOCCNC(=O)CCC(=O)N[C@@H](Cc2c[nH]c3ccccc23)C(=O)Nc2ccc(C(=O)N[C@@H](CC(C)C)C(=O)O)cc2OCCc2c[nH]c3ccccc23)c(OCCc2c[nH]c3ccccc23)c1)C(=O)O |  | > 50 |
